Screening data (PubChem)
Hits are enriched below; roughly 5.1% of the tested compounds scored in any of these assays.
STAT1 inh: inhibitors of IFN-gamma induced STAT1 signaling. NIH 3T3 STAT1-luciferase reporter, luminescence. inhibition, % at 5.5 µM. 0.35% of 200,000 active;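 active = inhibition above a set limit, the mean inhibition across all tested compounds plus 3 SD, cut at about 34% in these data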;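 note: 0% = IFN-gamma with DMSO and 100% = IFN-gamma with 300 µM nifuroxazide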
NF-kB expr up: compounds increasing NF-kB expression in human neuronal cells; NF-kB reporter expression; stronger effect = higher value; fold change at 12.5 µM; 1.6% of 190,000 active; AID 1239; in the data active = fold change above about 3.3
STAT3 act: activators of IL-6 induced STAT3 signaling; U3A cells, IL-6 STAT3-luciferase reporter, luminescence; 100% = signal with IL-6 EC80 alone; activation (% of control), % at 5.6 µM; 0.91% of 190,000 active;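 active = activation above the screen-wide mean of compound activation plus 3 SD, cut at about 130% in these data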;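 note: 0% = background luminescence of wells with medium and substrate only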
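Assay system – human STAT1-deficient U3A cells with stable STAT3-luciferase reporter · Also added – IL-6 (33 ng/mL) · Schedule – compound 1 h, then IL-6 6 h at 37 °C · Technique – reporter luminescence signal · Evaluation – % activation versus median of IL-6-stimulated wells · Benchmarks – IL-6-only wells as 100% reference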
STAT3 inh: inhibitors of IL-6 induced STAT3 signaling; U3A cells, IL-6 STAT3-luciferase reporter, luminescence; host cell line lacks STAT1; inhibition, % at 5.5 µM; 0.89% of 190,000 active;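 active = inhibition above the mean inhibition across all screened compounds plus 3 SD, cut at about 44% in these data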;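 note: 0% = DMSO only wells and 100% = 100 µM nifuroxazide control wells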
APP 5'UTR act: APP 5'UTR luciferase reporter activation; activation, % at 2 µM; 1% of 190,000 active; SH-SY5Y APP 5'UTR luciferase reporter, luminescence; zero percent = DMSO vehicle wells;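 active = activation above a set limit, based on mean plus 3 SD of controls, cut at about 140% in these data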
STAT1 activator: activators of IFN-gamma induced STAT1 signaling; NIH 3T3 STAT1-luciferase reporter, luminescence; 100% = IFN-gamma alone, no compound; activation (% of control), % at 5.5 µM; 2.6% of 200,000 active; AID 932;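 active = activation above the screen-wide mean activation plus 3 SD, cut at about 130% in these data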;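 note: raw ratio to IFN-gamma control signal so 100% means no change and 0% no light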
* marks the source's active call; other numbers are inactive results; . = not tested or not shown.

SMILES	STAT1 inh	NF-kB expr up	STAT3 act	STAT3 inh	APP 5'UTR act	STAT1 activator
Cc1ccccc1-c1nnc(-c2ccccc2C)o1	-33	3.7*	102	2	21	130*
COc1cccc(C(=O)Oc2ccccc2/C=C\C(=O)c2cc3ccccc3o2)c1	4	21*	105	-3	61	97
CCOc1ccc(CNC2CCCc3ccccc32)cc1 (stereo unspecified)	-7	1.1	99	3	-5	104
CCCCOc1ccc2c(c1)C(=O)c1cc(O)ccc1-2	-52	.	91	16	99	149*
COc1ccc(CCNC(=O)/C(C#N)=C/c2cccc(OCc3ccccc3)c2)cc1OC	-3	0.7	90	14	17	103
CCCCOC(=O)c1ccc(NC(=O)C(=O)NCc2ccco2)cc1	-4	1.4	94	12	4	105
CC1=NN(c2ccccc2)C(=O)C1N=Nc1ccccc1 (stereo unspecified)	-10	1.1	133*	-39	95	109
Cc1ccsc1/C=N/Nc1cccc(C(=O)O)c1	89*	14*	61	49*	-42	18
CCCC(=O)Nc1nc2ccc(OC)cc2s1	-46	3.1	94	8	61	144*
O=C(NC1CCCCC1)c1noc2c1CCCCC2	-54	1.4	106	-1	131	149*
Nc1[nH]nc2nc(NCc3ccccc3)c3c(c12)CCN(Cc1ccccc1)C3	-11	4.3*	112	-7	2	111
CC1=Nc2ccccc2N=C(N)C1c1ccccc1 (stereo unspecified)	-55	1	109	-6	192*	146*
O=C(/C=C/c1cccs1)N1CCCCC1	-34	1.2	105	1	44	130*
Nc1ccccc1Nc1cc(-c2ccccc2)nn1-c1ccccc1	-10	1.2	99	4	-3	109
Cc1ccc(NC(=O)c2ccc3snnc3c2)cc1	-52	3.1	93	10	78	147*
O=C1OC(/C=C/c2ccc(Cl)cc2Cl)=NC/1=C\c1cccs1	-1	1.1	96	7	-12	101
NNC(=O)c1cnn(-c2ccccc2)c1-n1cccc1	3	1	101	1	-25	96
c1ccc(-c2cc3n(c2)CCc2ccccc2-3)cc1	-43	2.9	191*	-106	48	130*
O=C(c1cccc(S(=O)(=O)N2CCOCC2)c1)N(Cc1ccc(F)cc1)Cc1ccco1	1	0.81	134*	-29	1	98
C[C@H]1CC[C@H]2C(=O)N3[C@H](c4ccccc4Br)[C@@H](C)CC[C@H]3C(=O)N2[C@@H]1c1ccccc1Br	2	0.43	107	-11	-16	98
CCCCOc1ccc(C(=O)NC)cc1	-2	1.7	99	5	.	100
CNCc1nc2ccccc2[nH]1	-4	1	101	1	-17	104
CC(C)(C)c1ccc(/C=C2\SC(=O)N(CCNC(=O)c3cccc(S(=O)(=O)N4CCOCC4)c3)C2=O)cc1	-16	0.72	88	17	135*	114
O=C1c2ccccc2C(=O)C1c1ccc(O)cc1	1	3.8*	84	21	48	98
O=C(CCc1nnc(CCCc2ccccc2)o1)NCC(F)(F)F	-24	1.5	103	2	19	123
SMILES	STAT1 inh	NF-kB expr up	STAT3 act	STAT3 inh	APP 5'UTR act	STAT1 activator
CCCCCC(=O)Nc1nc2ccccc2[nH]1	-32	2.7	105	-3	68	129*
c1csc(-c2cn3ccc4ccccc4c3n2)c1	-49	4.7*	171*	-81	106	144*
Cc1cccnc1NC(=S)NC(=O)c1cncc(Br)c1	-24	2.2	101	4	70	122
O=C(Nc1ccc(N2CCCCC2)cc1)c1ccc2ccccc2n1	-48	2.5	124	-27	85	144*
C=CCn1c(C(CCCC)CC(O)COCC(C)C)n[nH]c1=S (stereo unspecified)	3	1	105	-4	-4	98
Cc1ccc(/C=C/C(=O)Nc2ncc(C)s2)o1	-52	3.1	105	-6	121	147*
O=C(/C=C/c1ccccc1Cl)c1ccccc(=O)c1O	17	26*	112	-9	10	85
Cc1ccc(/C=N/Nc2ccc(Cl)c(C(=O)O)c2)s1	-49	8*	129	-31	166*	143*
COc1ccc2nc(NC(=O)C3COc4ccccc4O3)sc2c1 (stereo unspecified)	-12	3.4*	75	35	132	111
COc1cccc(NC(=S)N/N=C2\CC3CCC2(C)C3(C)C)c1 (stereo unspecified)	-32	1.4	105	-4	60	129*
COc1ccc(/C=C/c2nc(-c3ccccc3O)n[nH]2)cc1	13	7.6*	99	-1	170*	89
CCN(CC)C(=O)CCc1nnc(Cc2cccc(C(F)(F)F)c2)o1	-51	3.3*	110	-9	113	146*
CCOC(=O)c1ccccc1NS(=O)(=O)c1ccc(S(=O)(=O)N2CCCC2)cc1	-4	1.4	102	4	9	102
O=c1sc(Nc2ccccc2)nc2ccccc12	11	0.88	95	8	19	88
COC(=O)c1ccc(-c2ccc(F)cc2)nc1C	-36	1.3	94	7	128	132*
O=C(Nc1ccc(F)cc1)N1CCN(c2nc3ccccc3s2)CC1	7	1.1	63	46*	-11	93
Clc1ccccc1-c1nc(-c2cccnc2)no1	-31	1.4	120	-21	111	129*
CCn1c2c(c(=N)c3c1CCC3)CCC2	-4	0.91	95	9	2	104
CC1(C)Cc2c(sc3nc(-c4ccccc4)n(N)c(=O)c23)CO1	-16	0.69	84	22	26	115
COc1cc(/C=N/Nc2nn3cnnc3c3ccccc23)ccc1O	36*	0.75	51	58*	3	67
CCCOC(=O)c1ccc(NC(=O)COC)cc1	-10	1.3	103	-2	3	112
Cc1c(C)n(C(=O)CSc2nc3ccccc3[nH]2)c2ccccc12	5	0.87	104	-5	42	96
COc1ccc(NC(=O)Nc2cccc(OC)c2)cc1	-18	.	104	3	66	117
COCCCNC(=O)c1sc2ncnc(N3CCc4ccccc4C3)c2c1C	14	0.99	100	2	5	88
O=S(=O)(NCc1cc(-c2ccccc2Cl)no1)c1ccccc1	4	1	95	12	-21	96
